Activity calls are given as the source filed them. No cut-off for these calls is given here.
Legend:
[1] = Cytotoxicity against mouse RAW264.7 cells assessed as reduction in cell viability incubated for 24 hrs by MTT assay; format: toxicity, cell-based
Procedure, shortened: (§1)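 Cells seeded at 10^5 cells/mL, grown 20 h at 37°C, 5% CO2, then exposed to compound for 24 h. Medium replaced with 0.5 mg/mL MTT for 1 h, formazan dissolved in DMSO, absorbance read at 570 nm; CC50 calculated. HT-29 and HCT-116 kept in McCoy's 5A with 10% FBS, THP-1 in RPMI 1640 with 10% FBS, others in DMEM with 10% FBS.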

[2] = Selectivity ratio of CC50 for cytotoxicity against mouse RAW264.7 cells to EC50 for antibacterial activity against Salmonella typhimurium ATCC14028 infected in mouse RAW264.7 cells; format: toxicity, cell-based; conditions: read-out: Ratio CC50/EC50
[3] = test system: Salmonella typhimurium; assay: Antibacterial activity against Salmonella typhimurium ATCC14028 infected in mouse RAW264.7 cells assessed as reduction in intracellular bacterial growth incubated for 24 hrs in presence of gentamicin by CMFDA and DAPI staining based high-content screening method; format: functional, organism-based, Salmonella enterica subsp. enterica serovar Typhimurium; conditions: Salmonella enterica, ATCC14028, RAW264.7, 24 h
Procedure, shortened: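 RAW264.7 seeded at 10^4 cells/well for 20 h, then infected at MOI 50 with RFP-expressing ATCC14028 (subcultured 2 h, OD600 0.6 ≈ 1.5×10^8 CFU/mL). After 1 h infection: 100 µg/mL gentamicin 1 h, then compound with 20 µg/mL gentamicin for 24 h. Stained with 2.5 µM CMFDA, fixed in 3.7% formaldehyde, DAPI nuclei; nuclei and intracellular bacteria counted by imaging, 10× objective.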

[4] = test system: HT-29; assay: Cytotoxicity against human HT-29 cells assessed as reduction in cell viability incubated for 24 hrs in presence of gentamicin by MTT assay; format: functional; procedure, shortened: as §1
[5] = test system: Listeria monocytogenes; assay: Antibacterial activity against Listeria monocytogenes infected in mouse RAW264.7 cells assessed as reduction in intracellular bacterial growth incubated for 24 hrs in presence of gentamicin by CFU assay; format: functional, organism-based; conditions: RAW264.7, 24 h
Procedure, shortened: (§2)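 Clinical isolate grown overnight (16-18 h) in BHI at 37°C with shaking, subcultured 1:100 for 2 h, pelleted, resuspended in PBS to OD600 0.6. RAW264.7 infected for 1 h, then 100 µg/mL gentamicin 1 h, then compound in medium with 20 µg/mL gentamicin for 24 h. Cells lysed in 0.1% Triton X-100, lysates serially diluted and plated, colonies counted after overnight growth; EC50 calculated.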

[6] = test system: Salmonella typhimurium; assay: Antibacterial activity against Salmonella typhimurium ATCC14028 infected in macrophage-like human THP-1 cells assessed as reduction in intracellular bacterial growth incubated for 24 hrs in presence of gentamicin by CFU assay; format: functional, organism-based, Salmonella enterica subsp. enterica serovar Typhimurium; conditions: Salmonella enterica, ATCC14028, THP-1, 24 h
Procedure, shortened: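 THP-1 cells in RPMI 1640 + 10% FBS, differentiated with 100 ng/mL PMA for 72 h. Cells were infected 1 h with LB-grown bacteria adjusted to OD600 0.6, given 100 µg/mL gentamicin for 1 h, then compound for 24 h in 20 µg/mL gentamicin.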

[7] = test system: Salmonella typhimurium; assay: Antibacterial activity against Salmonella typhimurium ATCC14028 infected in mouse J774.1 cells assessed as reduction in intracellular bacterial growth incubated for 24 hrs in presence of gentamicin by CFU assay; format: functional, organism-based, Salmonella enterica subsp. enterica serovar Typhimurium; conditions: Salmonella enterica, ATCC14028, J774.1, 24 h
Procedure, shortened: (§3)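 Host cells: HCT-116 and HT-29 in McCoy's 5A + 10% FBS; INT-407 and J774.1 in DMEM + 10% FBS. Bacteria were LB-grown, subcultured 2 h, and set to OD600 0.6. After 1 h infection, cells got 100 µg/mL gentamicin for 1 h, then compound for 24 h with 20 µg/mL gentamicin. Lysis was 0.1% Triton X-100, then plating and overnight colony counts; EC50 calculated.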

[8] = test system: Salmonella typhimurium; assay: Antibacterial activity against Salmonella typhimurium ATCC14028 infected in human HCT-116 cells assessed as reduction in intracellular bacterial growth incubated for 24 hrs in presence of gentamicin by CFU assay; format: functional, organism-based, Salmonella enterica subsp. enterica serovar Typhimurium; conditions: Salmonella enterica, ATCC14028, HCT-116, 24 h; procedure, shortened: as §3
[9] = test system: HCT-116; assay: Cytotoxicity against human HCT-116 cells assessed as reduction in cell viability incubated for 24 hrs in presence of gentamicin by MTT assay; format: functional; procedure, shortened: as §1
[10] = test system: Salmonella typhimurium; assay: Antibacterial activity against Salmonella typhimurium ATCC14028 assessed as reduction in bacterial growth upto 64 uM incubated for 24 hrs by SpectraMax microplate reader analysis; format: functional, organism-based; conditions: Salmonella enterica subsp. enterica serovar Typhimurium
Procedure, shortened: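 Overnight LB culture inoculated at 5×10^5 CFU/mL final into CAMHB or into DMEM with 10% FBS. Exposed to a range of concentrations at 37°C; growth followed by absorbance at 600 nm at set times over 24 h.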

[11] = test system: Salmonella Typhi; assay: Antibacterial activity against Salmonella Typhi Ty2 infected in mouse RAW264.7 cells assessed as reduction in intracellular bacterial growth incubated for 24 hrs in presence of gentamicin by CFU assay; conditions: Salmonella enterica, Ty2, RAW264.7, 24 h
[12] = test system: THP-1; assay: Cytotoxicity against monocytic human THP-1 cells assessed as reduction in cell viability incubated for 24 hrs in presence of gentamicin by MTT assay; format: functional; procedure, shortened: as §1
[13] = test system: Salmonella typhimurium; assay: Antibacterial activity against Salmonella typhimurium ATCC14028 infected in human Intestine 407 cells assessed as reduction in intracellular bacterial growth incubated for 24 hrs in presence of gentamicin by CFU assay; format: functional, organism-based, Salmonella enterica subsp. enterica serovar Typhimurium; conditions: Salmonella enterica, ATCC14028, Intestine 407, 24 h; procedure, shortened: as §3
[14] = test system: Salmonella typhimurium; assay: Antibacterial activity against Salmonella typhimurium ATCC14028 infected in human HT-29 cells assessed as reduction in intracellular bacterial growth incubated for 24 hrs in presence of gentamicin by CFU assay; format: functional, organism-based, Salmonella enterica subsp. enterica serovar Typhimurium; conditions: Salmonella enterica, ATCC14028, HT-29, 24 h; procedure, shortened: as §3
[15] = test system: Salmonella typhimurium; assay: Antibacterial activity against Salmonella typhimurium ATCC14028 infected in mouse RAW264.7 cells assessed as reduction in intracellular bacterial growth incubated for 24 hrs in presence of gentamicin by CFU assay; format: functional, organism-based, Salmonella enterica subsp. enterica serovar Typhimurium; conditions: Salmonella enterica, ATCC14028, RAW264.7, 24 h
Procedure, shortened: (§4)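 RAW264.7 cells in DMEM + 10% FBS, seeded at 3×10^5 per well for 20 h. Bacteria were grown in LB for 16–18 h, subcultured 1:100 for 2 h, and brought to OD600 0.6 in PBS. After 1 h infection, cells got 100 µg/mL gentamicin for 1 h, then compound for 24 h with 20 µg/mL gentamicin.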

[16] = test system: Salmonella typhimurium; assay: Antibacterial activity against ACSSuT-resistant Salmonella typhimurium NL10 infected in mouse RAW264.7 cells assessed as reduction in intracellular bacterial growth incubated for 24 hrs in presence of gentamicin by CFU assay; format: functional, organism-based, Salmonella enterica subsp. enterica serovar Typhimurium; conditions: Salmonella enterica, NL10, RAW264.7, 24 h; procedure, shortened: as §4
[17] = Cytotoxicity against human Intestine 407 cells assessed as reduction in cell viability incubated for 24 hrs in presence of gentamicin by MTT assay; format: functional; procedure, shortened: as §1
[18] = test system: J774.1; assay: Cytotoxicity against mouse J774.1 cells assessed as reduction in cell viability incubated for 24 hrs in presence of gentamicin by MTT assay; format: functional; procedure, shortened: as §1
[19] = test system: Salmonella typhimurium; assay: Antibacterial activity against Salmonella typhimurium CGC18 infected in mouse RAW264.7 cells assessed as reduction in intracellular bacterial growth incubated for 24 hrs in presence of gentamicin by CFU assay; conditions: Salmonella enterica, CGC18, RAW264.7, 24 h
[20] = Cytotoxicity against mouse RAW264.7 cells assessed as reduction in cell viability incubated for 24 hrs by CMFDA and DAPI staining based high-content screening method; format: toxicity
[21] = test system: RAW264.7; assay: Cytotoxicity against mouse RAW264.7 cells assessed as reduction in cell viability at 60 uM incubated for 24 hrs by MTT assay; format: toxicity, cell-based; conditions: raw264.7, 24 h
[22] = test system: Yersinia enterocolitica; assay: Antibacterial activity against Yersinia enterocolitica infected in mouse RAW264.7 cells assessed as reduction in intracellular bacterial growth incubated for 24 hrs in presence of gentamicin by CFU assay; format: functional, organism-based; conditions: RAW264.7, 24 h; procedure, shortened: as §2
[23] = molecular target: D(2) dopamine receptor (Homo sapiens) (UniProt P14416); assay: Displacement of [3H]-labelled spiperone human recombinant D2 receptor expressed in CHO cells at 0.1 to 1 uM incubated for 2 hrs; format: cell-based; conditions: dose 0.1-1 µM
D(2) dopamine receptor (Homo sapiens), sequence (P14416 whole entry): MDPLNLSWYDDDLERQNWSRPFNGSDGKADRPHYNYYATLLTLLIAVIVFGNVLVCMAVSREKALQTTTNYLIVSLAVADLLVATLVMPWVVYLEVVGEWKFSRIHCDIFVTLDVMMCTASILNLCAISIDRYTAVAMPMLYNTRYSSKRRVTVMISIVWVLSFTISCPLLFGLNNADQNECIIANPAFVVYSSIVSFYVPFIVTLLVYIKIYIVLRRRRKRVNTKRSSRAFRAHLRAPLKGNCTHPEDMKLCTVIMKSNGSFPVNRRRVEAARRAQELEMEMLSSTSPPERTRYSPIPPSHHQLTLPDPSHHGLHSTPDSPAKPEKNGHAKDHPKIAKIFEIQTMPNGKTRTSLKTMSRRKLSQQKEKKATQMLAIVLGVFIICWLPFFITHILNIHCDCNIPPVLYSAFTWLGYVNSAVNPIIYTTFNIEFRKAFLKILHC
Procedure, shortened: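 Contract radioligand binding: 20 µg human recombinant D2R from CHO cells incubated with [3H]spiperone, then compound added; pH 7.4 Tris-HCl, 2 h at 25°C.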

[24] = test system: THP-1; assay: Cytotoxicity against macrophage-like human THP-1 cells assessed as reduction in cell viability incubated for 24 hrs in presence of gentamicin by MTT assay; format: functional
Procedure, shortened: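 THP-1 differentiated to macrophages with 100 ng/mL PMA for 72 h, then seeded at 10^5 cells/mL and grown 20 h. Compound added for 24 h; 0.5 mg/mL MTT for 1 h, formazan dissolved in DMSO, absorbance at 570 nm; CC50 calculated.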

[25] = test system: Salmonella typhimurium; assay: Antibacterial activity against Salmonella typhimurium ATCC14028 infected in monocytic human THP-1 cells assessed as reduction in intracellular bacterial growth incubated for 24 hrs in presence of gentamicin by CFU assay; format: functional, organism-based, Salmonella enterica subsp. enterica serovar Typhimurium; conditions: Salmonella enterica, ATCC14028, THP-1, 24 h
Procedure, shortened: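 Undifferentiated THP-1 cells in RPMI 1640 + 10% FBS. Cells were infected 1 h with LB-grown bacteria at OD600 0.6, given 100 µg/mL gentamicin for 1 h, then compound for 24 h with 20 µg/mL gentamicin.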

CN1CCN(C2=Nc3ccccc3Oc3ccc(Cl)cc32)CC1 [LOXAPINE]
CC50 at 24 h [1]: 110 µM
selectivity ratio [2]: 19.1
EC50 [3]: 5.77 µM

O=C(O)c1cn(C2CC2)c2cc(N3CCNCC3)c(F)cc2c1=O [CIPROFLOXACIN]
EC50 [3]: 0.06 µM

c1ccc2c(c1)N=C(NCCN1CCCCC1)c1ccccc1N2
CC50 at 24 h [1]: 110 µM
selectivity ratio [2]: 29.8
EC50 [3]: 3.7 µM

Clc1ccc2c(c1)C(NCCN1CCCCC1)=Nc1cccnc1N2
CC50 at 24 h [1]: 61.9 µM
selectivity ratio [2]: 10.9
EC50 [3]: 5.67 µM

Clc1ccc2c(c1)C(NCCN1CCNCC1)=Nc1cccnc1N2
CC50 at 24 h [1]: 123 µM
selectivity ratio [2]: 13.9
EC50 [3]: 8.82 µM

c1ccc2c(c1)N=C(NCCN1CCNCC1)c1ccccc1N2
CC50 at 24 h [1]: 128 µM
EC50 [3]: > 30 µM

Clc1ccc2c(c1)C(NCCCN1CCCC1)=Nc1cccnc1N2
CC50 at 24 h [1]: 101 µM
selectivity ratio [2]: 23.8
EC50 [3]: 4.24 µM

Cc1cc2c(s1)Nc1ccccc1N=C2NCCCN1CCCC1
CC50 at 24 h [1]: 76.8 µM
selectivity ratio [2]: 67.3
EC50 [3]: 1.14 µM

CN(C)CCNC1=Nc2cccnc2Nc2ccc(Cl)cc21
CC50 at 24 h [1]: 159 µM
selectivity ratio [2]: 26.1
EC50 [3]: 6.09 µM

Cc1cc2c(s1)Nc1ccccc1N=C2N1CCN(C)CC1 [OLANZAPINE]
CC50 at 24 h [1]: 198 µM
selectivity ratio [2]: 36.7
EC50 [3]: 5.4 µM

Cc1cc2c(s1)Nc1ccccc1N=C2NCCN1CCNCC1
CC50 at 24 h [1]: 103 µM
selectivity ratio [2]: 24.6
EC50 [3]: 4.17 µM

CN(C)CCNC1=Nc2ccccc2Nc2ccccc21
CC50 at 24 h [1]: 299 µM
selectivity ratio [2]: 19.7
EC50 [3]: 15.2 µM

c1ccc2c(c1)N=C(NCCCN1CCCC1)c1ccccc1N2
CC50 at 24 h [1]: 109 µM
CC50 [4]: > 180 µM
EC50 [5]: 0.6 µM
EC50 [6]: 0.52 µM
EC50 [7]: 0.42 µM
EC50 [8]: 2.85 µM
CC50 [9]: > 180 µM
Activity [10]: inactive
selectivity ratio [2]: 272
EC50 [11]: 0.55 µM
CC50 [12]: 153 µM
EC50 [13]: 2.49 µM
EC50 [14]: 5.97 µM
EC50 [15]: 0.38 µM
EC50 [16]: 2.28 µM
EC50 [3]: 0.4 µM
CC50 [17]: > 180 µM
CC50 [18]: 86.8 µM
EC50 [19]: 1.27 µM
CC50 at 24 h [20]: 92.5 µM
Activity [21]: Non-Toxic
EC50 [22]: 0.93 µM
Activity [23]: inactive
CC50 [24]: 134 µM
EC50 [25]: 1.02 µM

Clc1ccc2c(c1)C(NCCN1CCNCC1)=Nc1ccccc1O2
CC50 at 24 h [1]: 22.5 µM
selectivity ratio [2]: 75
EC50 [3]: 0.3 µM

Cc1cc2c(s1)Nc1ccccc1N=C2NCCN1CCCCC1
CC50 at 24 h [1]: 38.9 µM
selectivity ratio [2]: 16.5
EC50 [3]: 2.36 µM

Cc1cc2c(s1)Nc1ccccc1N=C2NCCN(C)C
CC50 at 24 h [1]: 126 µM
selectivity ratio [2]: 85.3
EC50 [3]: 1.48 µM
